Tested on: MS2 coat protein
Test: apparent Kd, MS2 coat protein; higher = weaker binding; RNA-MaP array; theophylline 2 mM where present
Procedure, shortened: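 On Illumina sequencing-chip clusters, designs were transcribed by stalled E. coli RNA polymerase and titrated with SNAP-549-labelled MS2 coat protein (0.7 or 1.5 nM, doubling to 3 µM), without and then with constant ligand, in 100 mM Tris-HCl pH 7.5, 80 mM KCl, 4 mM MgCl2, BSA, DTT, yeast tRNA and Tween-20. Apparent Kd is the median of filtered per-cluster curve fits to green signal normalised to red-channel RNA signal and control-cluster median Fmax.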

[1] = designed as: OFF switch for theophylline, no ligand
[2] = ligand present: theophylline, designed as: OFF switch for theophylline
[3] = designed as: ON switch for theophylline, no ligand
[4] = ligand present: theophylline, designed as: ON switch for theophylline

| Sequence | apparent Kd [1] [nM] | apparent Kd [2] [nM] | apparent Kd [3] [nM] | apparent Kd [4] [nM] |
| --- | --- | --- | --- | --- |
| CGGUUUGUGAUGGAUACCAGCAGAGAAAAUGUUUAUCCUAACAUGAGGAUCACCCAUGUAUGCCCUUGGCAGCUGUUGUGGGCUG | 64.8 | 62.1 |  |  |
| CGUAUCGUAACUGAUACCAGUGUACUGACAUGAGGAUCACCCAUGUUGGGUUUUGUUGUACACCCUUGGCAGCAGAAUCGAUACG | 67 | 103 |  |  |
| GAAACGUAGGUGGAGCGGUGAAAUGGCGAUACCAGCGUGGAAACACGCCCUUGGCAGCGUUAGAACAUGAGGAUCACCCAUGUUU | 25.2 | 112 |  |  |
| GAACAUGAGGAUCACCCAUGUGAGAAUGAUACCAGUAGAAGAAGAUGCCCUUGGCAGCGUGCGUGAGGAUCACCCAUGUAGGAGG | 24.2 | 27.9 |  |  |
| GAGCUGAUGUAGGGUGGAUAUCCUUGAGAUACCAGUACAGAAAUGUACCCUUGGCAGCUCUUCCUUACAUGAGGAUCACCCAUGU | 18.7 | 23.1 |  |  |
| GAUCCUCGUACGGAUACCAGCGACUAACAUGAGGAUCACCCAUGUGAUAAAGAAAAUAUUUGCCCUUGGCAGCCGAAUAGAUAGU |  |  | 72.7 | 34.9 |
| GAUGAACUAUAUGAUACCAGACAACAUGAGGAUCACCCAUGUGAUAGUCGUCCUCUGCCUGUCCCUUGGCAGCGUAUAGUUUAUC | 40.6 | 102 |  |  |
| GAUGAACUAUUCGAUACCAGACCACAUGAGGAUCACCCAUGUGUGUUUCGUCCUUAGCCGGUCCCUUGGCAGCGAAUAGUUUAUC | 20.2 | 30.3 |  |  |
| GAUGAUAUUGCAGAUACCAGACACAUGAGGAUCACCCAUGUCUCUGUGAUGUAGGAUUGUGUCCCUUGGCAGCUGCGAUAUCAUC | 229 | 91.3 |  |  |
| GCACCAGGUACGGAUACCAGCUGCCACAGUUACAUGAGGAUCACCCAUGUGAUAAAGUGUAGCCCUUGGCAGCUGUACCUGGUGC |  |  | 114 | 14.3 |
| GCACCAGGUACGGAUACCAGCUGCUCGAGAUACAUGAGGAUCACCCAUGUGACCUGGUUUAGCCCUUGGCAGCUGUACCUGGUGC |  |  | 15.8 | 9.98 |
| GGCUGUUGCUCUUUGAAGCGGCAGCGUGAUACCAGAUGUAAGAGCGUCCCUUGGCAGCACGUUUACAUGAGGAUCACCCAUGUCA |  |  | 211 | 72.8 |
| UAAAACAUGAGGAUCACCCAUGUAAAAGAUACCAGAGUGAUGAUCCUCCCUUGGCAGCUUAACGCUGAUUGAUUACAAUCAGCGA |  |  | 93.9 | 180 |
| UAAAACAUGAGGAUCACCCAUGUAAUUGAUACCAGAGUGAUGAUCCUCCCUUGGCAGCAAAACGCUGAUUGAUUACAAUCAGCGA |  |  | 54.3 | 207 |
| UCACAUGAGGAUCACCCAUGUACAGGCGAUACCAGCCGUACAUUGGGCCCUUGGCAGCGCACCGAGACCUUUUAAAGCACUUCGG |  |  | 35.1 | 121 |
| UCAUAUUAGUGAGAUGUAAGGUAUCAUGAUACCAGUAGAUAAUUAUACCCUUGGCAGCAUAACAUGAGGAUCACCCAUGUACAUG | 25.6 | 23.3 |  |  |
| UCCUCCUCCGCAAGGAGGAGGAGUUGCGAUACCAGCACGGUAACGUGCCCUUGGCAGCGCACAUGAGGAUCACCCAUGUCAUGUU | 17.6 | 22.3 |  |  |
| UCGCAUUGCUCAGAUACCAGACAUGAGGAUCACCCAUGUACCAAGGUACCCGAAAGGAAUGUCCCUUGGCAGCUGAGCAAUGCGU | 9.82 | 23.6 |  |  |
| UCGUGUAAAACGGAUACCAGUGAGAAGGAUACAUGAGGAUCACCCAUGUGAGUUGAUCCACACCCUUGGCAGCUGUAUAUAUCUA |  |  | 118 | 706 |
| UGACAUUGCUCAGAUACCAGACAUGAGGAUCACCCAUGUGCCAAAUACGUACAAAUAAAUGUCCCUUGGCAGCUGAGCAAUGUCU | 14.2 | 266 |  |  |
| UGACGAUACCUGGAUACCAGCGACAUGAGGAUCACCCAUGUAUGAGGAUCAGCCAUGUUAUGCCCUUGGCAGCCACGAAAGUCUU | 45.7 | 171 |  |  |
| UGGCAGCACCUCAUGUGCUGCCAAGGUGAUACCAGCAUCGAAAGAUGCCCUUGGCAGCACCAACAUGAGGAUCACCCAUGUAAUA |  |  | 165 | 152 |
| UGUAACAUGAGGAUCACCCAUGUGAGUGAUACCAGACUAGUGUUGGUCCCUUGGCAGCACGCUGGACGAAUGUGUAGUCUAUGCG |  |  | 78.3 | 83.7 |
| UUAGAUAUGACAGAUACCAGCGUGUUGUUGAACAUGAGGAUCACCCAUGUAGUGAUCGAGCGCCCUUGGCAGCUGGUGUGUUUGG |  |  | 161 | 181 |
| UUAUCUAUAUUCGAUACCAGUACCCUGGCCGCAAAUCCUAACAUGAGGAUCACCCAUGUGUACCCUUGGCAGCGGGUAUGGGUUU | 23.2 | 88.8 |  |  |
| UUGCAUAUCUUGGAUACCAGCACAUGAGGAUCACCCAUGUCCGCGGGAUAGCUCCAGAUGUGCCCUUGGCAGCCACAUGCACUUG | 10.2 | 26.4 |  |  |
